Key:
Format in all cases: functional
[1] = test system: Mycobacterium tuberculosis; test: Antibacterial activity against Mycobacterium tuberculosis containing phenotypic embB306 mutation assessed as microbial sensitivity by phenotypic drug susceptibility testing
Procedure, shortened: (§1)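 Phenotypic DST on clinical M. tuberculosis isolates by the egg-based Löwenstein-Jensen proportion method. Species was confirmed by biochemical tests and PCR. Mutations were found by sequencing. Each mutation is reported as a number and as a percentage of the isolates screened.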

[2] = test system: Mycobacterium tuberculosis; test: Antibacterial activity against drug resistant Mycobacterium tuberculosis containing phenotypic ahpC-6 mutation assessed as cumulative microbial sensitivity by phenotypic drug susceptibility testing; procedure, shortened: as §1
[3] = test system: Mycobacterium tuberculosis; test: Antibacterial activity against drug resistant Mycobacterium tuberculosis containing phenotypic katG322 mutation assessed as cumulative microbial sensitivity by phenotypic drug susceptibility testing; procedure, shortened: as §1
[4] = test system: Mycobacterium tuberculosis; test: Antibacterial activity against drug resistant Mycobacterium tuberculosis containing phenotypic ahpC-39 mutation assessed as cumulative microbial sensitivity by phenotypic drug susceptibility testing; procedure, shortened: as §1
[5] = test system: Mycobacterium tuberculosis; test: Antibacterial activity against Mycobacterium tuberculosis containing phenotypic rpoB513,katG315,inhA-15,ahpC-10,ahpC-6 mutation assessed as microbial sensitivity by phenotypic drug susceptibility testing; procedure, shortened: as §1
[6] = test system: Mycobacterium tuberculosis; test: Antibacterial activity against drug resistant Mycobacterium tuberculosis containing phenotypic inhA-15 mutation assessed as cumulative microbial sensitivity by phenotypic drug susceptibility testing; procedure, shortened: as §1
[7] = test system: Mycobacterium tuberculosis; test: Antibacterial activity against drug resistant Mycobacterium tuberculosis containing phenotypic ahpC-9 mutation assessed as cumulative microbial sensitivity by phenotypic drug susceptibility testing; procedure, shortened: as §1
[8] = test system: Mycobacterium tuberculosis; test: Antibacterial activity against drug resistant Mycobacterium tuberculosis containing phenotypic inhA25 mutation assessed as cumulative microbial sensitivity by phenotypic drug susceptibility testing; procedure, shortened: as §1
[9] = test system: Mycobacterium tuberculosis; test: Antibacterial activity against drug resistant Mycobacterium tuberculosis containing phenotypic ahpC-12 mutation assessed as cumulative microbial sensitivity by phenotypic drug susceptibility testing; procedure, shortened: as §1
[10] = test system: Mycobacterium tuberculosis; test: Antibacterial activity against drug resistant Mycobacterium tuberculosis containing phenotypic katG299 mutation assessed as cumulative microbial sensitivity by phenotypic drug susceptibility testing; procedure, shortened: as §1
[11] = test system: Mycobacterium tuberculosis; test: Antibacterial activity against drug resistant Mycobacterium tuberculosis containing phenotypic ahpC-15 mutation assessed as cumulative microbial sensitivity by phenotypic drug susceptibility testing; procedure, shortened: as §1
[12] = test system: Mycobacterium tuberculosis; test: Antibacterial activity against drug resistant Mycobacterium tuberculosis containing phenotypic katG315 mutation assessed as cumulative microbial sensitivity by phenotypic drug susceptibility testing; procedure, shortened: as §1
[13] = test system: Mycobacterium tuberculosis; test: Antibacterial activity against drug resistant Mycobacterium tuberculosis containing phenotypic ahpC-10 mutation assessed as cumulative microbial sensitivity by phenotypic drug susceptibility testing; procedure, shortened: as §1
[14] = test system: Mycobacterium tuberculosis; test: Antibacterial activity against drug resistant Mycobacterium tuberculosis containing phenotypic katG295 mutation assessed as cumulative microbial sensitivity by phenotypic drug susceptibility testing; procedure, shortened: as §1
[15] = test system: Mycobacterium tuberculosis; test: Antibacterial activity against drug resistant Mycobacterium tuberculosis containing phenotypic ahpC-32 mutation assessed as cumulative microbial sensitivity by phenotypic drug susceptibility testing; procedure, shortened: as §1
[16] = test system: Mycobacterium tuberculosis; test: Antibacterial activity against drug resistant Mycobacterium tuberculosis containing phenotypic inhA-8 mutation assessed as cumulative microbial sensitivity by phenotypic drug susceptibility testing; procedure, shortened: as §1
[17] = test system: Mycobacterium tuberculosis; test: Antibacterial activity against drug resistant Mycobacterium tuberculosis containing phenotypic rpoB529 mutation assessed as cumulative microbial sensitivity by phenotypic drug susceptibility testing; procedure, shortened: as §1
[18] = test system: Mycobacterium tuberculosis; test: Antibacterial activity against drug resistant Mycobacterium tuberculosis containing phenotypic rpoB519 mutation assessed as cumulative microbial sensitivity by phenotypic drug susceptibility testing; procedure, shortened: as §1
[19] = test system: Mycobacterium tuberculosis; test: Antibacterial activity against drug resistant Mycobacterium tuberculosis containing phenotypic rpoB511 mutation assessed as cumulative microbial sensitivity by phenotypic drug susceptibility testing; procedure, shortened: as §1
[20] = test system: Mycobacterium tuberculosis; test: Antibacterial activity against drug resistant Mycobacterium tuberculosis containing phenotypic rpoB531 mutation assessed as cumulative microbial sensitivity by phenotypic drug susceptibility testing; procedure, shortened: as §1
[21] = test system: Mycobacterium tuberculosis; test: Antibacterial activity against drug resistant Mycobacterium tuberculosis containing phenotypic rpoB534 mutation assessed as cumulative microbial sensitivity by phenotypic drug susceptibility testing; procedure, shortened: as §1
[22] = test system: Mycobacterium tuberculosis; test: Antibacterial activity against drug resistant Mycobacterium tuberculosis containing phenotypic rpoB515 mutation assessed as cumulative microbial sensitivity by phenotypic drug susceptibility testing; procedure, shortened: as §1
[23] = test system: Mycobacterium tuberculosis; test: Antibacterial activity against drug resistant Mycobacterium tuberculosis containing phenotypic rpoB522 mutation assessed as cumulative microbial sensitivity by phenotypic drug susceptibility testing; procedure, shortened: as §1
[24] = test system: Mycobacterium tuberculosis; test: Antibacterial activity against drug resistant Mycobacterium tuberculosis containing phenotypic rpoB516 mutation assessed as cumulative microbial sensitivity by phenotypic drug susceptibility testing; procedure, shortened: as §1
[25] = test system: Mycobacterium tuberculosis; test: Antibacterial activity against Mycobacterium tuberculosis containing phenotypic rpoB531,rpoB526,rpo533 mutation assessed as microbial sensitivity by phenotypic drug susceptibility testing; procedure, shortened: as §1
[26] = test system: Mycobacterium tuberculosis; test: Antibacterial activity against drug resistant Mycobacterium tuberculosis containing phenotypic rpoB526 mutation assessed as cumulative microbial sensitivity by phenotypic drug susceptibility testing; procedure, shortened: as §1
[27] = test system: Mycobacterium tuberculosis; test: Antibacterial activity against drug resistant Mycobacterium tuberculosis containing phenotypic rpoB513 mutation assessed as cumulative microbial sensitivity by phenotypic drug susceptibility testing; procedure, shortened: as §1
[28] = test system: Mycobacterium tuberculosis; test: Antibacterial activity against drug resistant Mycobacterium tuberculosis containing phenotypic rpoB533 mutation assessed as cumulative microbial sensitivity by phenotypic drug susceptibility testing; procedure, shortened: as §1
[29] = test system: Mycobacterium tuberculosis; test: Antibacterial activity against drug resistant Mycobacterium tuberculosis containing phenotypic rpoB518 mutation assessed as cumulative microbial sensitivity by phenotypic drug susceptibility testing; procedure, shortened: as §1

Molecule `NNC(=O)c1ccncc1` [ISONIAZID] has an Activity [1] of 89.3%, an Activity [2] of 83.1% and an Activity [3] of 89.3%. It also gave an Activity [4] of 86.4%, an Activity [5] of 85.5% and an Activity [6] of 78.5%. It also gave an Activity [7] of 87.6%, an Activity [8] of 87.6% and an Activity [9] of 85.5%. It also gave an Activity [10] of 88.8%, an Activity [11] of 88.4% and an Activity [12] of 72.7%. For the same molecule, the Activity [13] was 80.6%, the Activity [14] was 88.8% and the Activity [15] was 88%. It also gave an Activity [16] of 86.4%.
Work on `CO[C@H]1/C=C/O[C@@]2(C)Oc3c(C)c(O)c4c(O)c(c(/C=N/N5CCN(C)CC5)c(O)c4c3C2=O)NC(=O)/C(C)=C\C=C\[C@H](C)[C@H](O)[C@@H](C)[C@@H](O)[C@@H](C)[C@H](OC(C)=O)[C@@H]1C` [RIFAMPIN] yielded an Activity [1] of 93.8%, an Activity [17] of 95.9% and an Activity [18] of 96.3%. The Activity [19] was 94.2%, the Activity [20] was 61.2% and the Activity [21] was 95.9%. It also gave an Activity [22] of 95.9%, an Activity [23] of 95.9% and an Activity [24] of 87.2%. It also gave an Activity [25] of 93.8%, an Activity [26] of 79.8% and an Activity [27] of 93.8%. The Activity [28] was 90.9% and the Activity [29] was 95.9%.
